Experimental data as given in ChEMBL document CHEMBL1150203, “Antimicrobial diterpenes of Croton sonderianus, 1. Hardwickic and 3,4-secotrachylobanoic acids” (1991).
In brackets after ≈: the same amount, converted by molar mass. Activity calls are given as the source filed them. No cut-off for these calls is given here.

Tests used:
[1] = system: Candida albicans; assay: Antifungal activity against Candida albicans ATCC 10231 at 1 mg/ml after 72 hrs by agar-well diffusion assay; assay type: functional; details: ATCC 10231, 72 h, read-out: IZ
How it was run: (§1)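 Fungi and yeasts streaked on mycophil agar from broth culture diluted 1:10 in sterile water; 100 μl of compound at 1 mg/ml placed in 11 mm cork-borer wells; plates held at 30°. Inhibition zone width (mm) recorded at 48 and 72 h and coded – to ++++ (1–2, 3–6, 7–12, >13 mm); amphotericin B positive control.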

[2] = system: Trichophyton mentagrophytes; assay: Antifungal activity against Trichophyton mentagrophytes ATCC 9972 after 48 hrs by twofold serial dilution method; assay type: functional; details: ATCC 9972, 48 h
[3] = system: Bacillus subtilis; assay: Antibacterial activity against Bacillus subtilis ATCC 6633 at 1 mg/ml after 24 hrs by agar-well diffusion assay; assay type: functional; details: ATCC 6633, 24 h, read-out: IZ
How it was run: (§2)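 Agar-well diffusion on eugon agar, bacteria streaked by quadrant method from broth culture diluted 1:10 in sterile water; 11 mm wells given 100 μl of compound at 1 mg/ml; 37° incubation. Zone width (mm) read at 24 and 48 h, coded –, + (1–2), ++ (3–6), +++ (7–12), ++++ (>13); streptomycin sulfate positive control.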

[4] = system: Saccharomyces cerevisiae; assay: Antifungal activity against Saccharomyces cerevisiae ATCC 9763 at 1 mg/ml after 48 hrs by agar-well diffusion assay; assay type: functional; how it was run: as §1
[5] = system: Trametes sanguinea; assay: Antifungal activity against Polyporus sanguineus ATCC 16422 at 1 mg/ml after 48 hrs by agar-well diffusion assay; assay type: functional; how it was run: as §1
[6] = system: Staphylococcus aureus; assay: Antibacterial activity against Staphylococcus aureus ATCC 6538 at 1 mg/ml after 48 hrs by agar-well diffusion assay; assay type: functional; details: ATCC 6538, 48 h, read-out: IZ; how it was run: as §2
[7] = system: Mycolicibacterium smegmatis; assay: Antibacterial activity against Mycobacterium smegmatis ATCC 607 at 1 mg/ml after 48 hrs by agar-well diffusion assay; details: ATCC 607, 48 h, read-out: IZ
[8] = system: Bacillus subtilis; assay: Antibacterial activity against Bacillus subtilis ATCC 6633 after 24 hrs by twofold serial dilution method; assay type: functional; details: ATCC 6633, 24 h
[9] = system: Pseudomonas aeruginosa; assay: Antibacterial activity against Pseudomonas aeruginosa ATCC 15442 at 1 mg/ml after 24 hrs by agar-well diffusion assay; assay type: functional; how it was run: as §2
[10] = system: Trichophyton mentagrophytes; assay: Antifungal activity against Trichophyton mentagrophytes ATCC 9972 at 1 mg/ml after 48 hrs by agar-well diffusion assay; assay type: functional; details: ATCC 9972, 48 h, read-out: IZ; how it was run: as §1
[11] = system: Bacillus subtilis; assay: Antibacterial activity against Bacillus subtilis ATCC 6633 after 48 hrs by twofold serial dilution method; assay type: functional; details: ATCC 6633, 48 h
[12] = system: Helminthosporium; assay: Antifungal activity against Helminthosporium ATCC 4671 at 1 mg/ml after 72 hrs by agar-well diffusion assay; assay type: functional; details: ATCC 4671, 72 h, read-out: IZ; how it was run: as §1
[13] = system: Trametes sanguinea; assay: Antifungal activity against Polyporus sanguineus ATCC 16422 at 1 mg/ml after 72 hrs by agar-well diffusion assay; assay type: functional; how it was run: as §1
[14] = system: Saccharomyces cerevisiae; assay: Antifungal activity against Saccharomyces cerevisiae ATCC 9763 at 1 mg/ml after 72 hrs by agar-well diffusion assay; assay type: functional; how it was run: as §1
[15] = system: Bacillus subtilis; assay: Antibacterial activity against Bacillus subtilis ATCC 6633 at 1 mg/ml after 48 hrs by agar-well diffusion assay; assay type: functional; details: ATCC 6633, 48 h, read-out: IZ; how it was run: as §2
[16] = system: Helminthosporium; assay: Antifungal activity against Helminthosporium ATCC 4671 at 1 mg/ml after 48 hrs by agar-well diffusion assay; assay type: functional; details: ATCC 4671, 48 h, read-out: IZ; how it was run: as §1
[17] = system: Staphylococcus aureus; assay: Antibacterial activity against Staphylococcus aureus ATCC 6538 at 1 mg/ml after 24 hrs by agar-well diffusion assay; assay type: functional; details: ATCC 6538, 24 h, read-out: IZ; how it was run: as §2
[18] = system: Trichophyton mentagrophytes; assay: Antifungal activity against Trichophyton mentagrophytes ATCC 9972 after 24 hrs by twofold serial dilution method; assay type: functional; details: ATCC 9972, 24 h
[19] = system: Pseudomonas aeruginosa; assay: Antibacterial activity against Pseudomonas aeruginosa ATCC 15442 at 1 mg/ml after 48 hrs by agar-well diffusion assay; assay type: functional; how it was run: as §2
[20] = system: Aspergillus niger; assay: Antifungal activity against Aspergillus niger ATCC 16888 at 1 mg/ml after 48 hrs by agar-well diffusion assay; assay type: functional; how it was run: as §1
[21] = system: Aspergillus niger; assay: Antifungal activity against Aspergillus niger ATCC 16888 at 1 mg/ml after 72 hrs by agar-well diffusion assay; assay type: functional; how it was run: as §1
[22] = system: Mycolicibacterium smegmatis; assay: Antibacterial activity against Mycobacterium smegmatis ATCC 607 at 1 mg/ml after 48 hrs by agar-well diffusion assay; assay type: functional; details: ATCC 607, 48 h, read-out: IZ
How it was run: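 Quadrant-streaked eugon agar plates (broth culture diluted 1:10 in water) with 11 mm wells receiving 100 μl of 1 mg/ml compound, incubated at 37°; inhibition zone width in mm scored at 48 h and 72 h as –, +, ++, +++, ++++ (1–2, 3–6, 7–12, >13 mm); streptomycin sulfate control.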

[23] = system: Escherichia coli; assay: Antibacterial activity against Escherichia coli ATCC 10536 at 1 mg/ml after 24 hrs by agar-well diffusion assay; assay type: functional; how it was run: as §2
[24] = system: Candida albicans; assay: Antifungal activity against Candida albicans ATCC 10231 at 1 mg/ml after 48 hrs by agar-well diffusion assay; assay type: functional; details: ATCC 10231, 48 h, read-out: IZ; how it was run: as §1
[25] = system: Escherichia coli; assay: Antibacterial activity against Escherichia coli ATCC 10536 at 1 mg/ml after 48 hrs by agar-well diffusion assay; assay type: functional; how it was run: as §2
[26] = system: Trichophyton mentagrophytes; assay: Antifungal activity against Trichophyton mentagrophytes ATCC 9972 at 1 mg/ml after 72 hrs by agar-well diffusion assay; assay type: functional; details: ATCC 9972, 72 h, read-out: IZ; how it was run: as §1
[27] = system: Saccharomyces cerevisiae; assay: Antifungal activity against Saccharomyces cerevisiae ATCC 9763 after 24 hrs by twofold serial dilution method; assay type: functional; details: ATCC 9763, 24 h
[28] = system: Saccharomyces cerevisiae; assay: Antifungal activity against Saccharomyces cerevisiae ATCC 9763 after 48 hrs by twofold serial dilution method; assay type: functional; details: ATCC 9763, 48 h

Work on `C[C@@H]1CC[C@@]2(C)C(C(=O)O)=CCC[C@@H]2[C@@]1(C)CCc1ccoc1` yielded a zone of inhibition at 1000 µg/mL [1] of 3 mm, an MIC [2] of 25 µg/mL (≈ 79 µM) and a zone of inhibition at 1000 µg/mL [3] of 7 mm. The “inhibition zone (IZ)” value [4] was “inactive”, the “inhibition zone (IZ)” value [5] was “inactive” and the zone of inhibition at 1000 µg/mL [6] was 3 mm. For the same compound, the zone of inhibition at 1000 µg/mL [7] was 7 mm, the MIC [8] was 0.78 µg/mL (≈ 2.46 µM) and the “inhibition zone (IZ)” value [9] was “inactive”. The zone of inhibition at 1000 µg/mL [10] was 7 mm, the MIC [11] was 1.56 µg/mL (≈ 4.93 µM) and the zone of inhibition at 1000 µg/mL [12] was 3 mm. For the same compound, the “inhibition zone (IZ)” value [13] was “inactive”, the “inhibition zone (IZ)” value [14] was “inactive” and the zone of inhibition at 1000 µg/mL [15] was 7 mm. It also gave a zone of inhibition at 1000 µg/mL [16] of 3 mm, a zone of inhibition at 1000 µg/mL [17] of 3 mm and an MIC [18] of 25 µg/mL (≈ 79 µM). For the same compound, the “inhibition zone (IZ)” value [19] was “inactive”, the “inhibition zone (IZ)” value [20] was “inactive” and the “inhibition zone (IZ)” value [21] was “inactive”. For the same compound, the zone of inhibition at 1000 µg/mL [22] was 7 mm, the “inhibition zone (IZ)” value [23] was “inactive” and the zone of inhibition at 1000 µg/mL [24] was 1 mm. For the same compound, the “inhibition zone (IZ)” value [25] was “inactive” and the zone of inhibition at 1000 µg/mL [26] was 3 mm.

With `C[C@@H]1[C@H](O)[C@@H](C)/C=C/C=C/C=C/C=C/C=C/C=C/C=C/[C@H](O[C@@H]2O[C@H](C)[C@@H](O)[C@H](N)[C@@H]2O)C[C@@H]2O[C@](O)(C[C@@H](O)C[C@@H](O)[C@H](O)CC[C@@H](O)C[C@@H](O)CC(=O)O[C@H]1C)C[C@H](O)[C@H]2C(=O)O` [AMPHOTERICIN B] the zone of inhibition at 1000 µg/mL [1] was 7 mm, the MIC [27] was 6.25 µg/mL (≈ 6.76 µM) and the MIC [2] was 0.78 µg/mL (≈ 0.844 µM). The zone of inhibition at 1000 µg/mL ([4]; ATCC 9763, 48 h, read-out: IZ) was 7 mm, the zone of inhibition at 1000 µg/mL ([5]; ATCC 16422, 48 h, read-out: IZ) was over 12 mm and the zone of inhibition at 1000 µg/mL [10] was 7 mm. It also gave a zone of inhibition at 1000 µg/mL [12] of over 12 mm, a zone of inhibition at 1000 µg/mL ([13]; ATCC 16422, 72 h, read-out: IZ) of over 12 mm and a zone of inhibition at 1000 µg/mL ([14]; ATCC 9763, 72 h, read-out: IZ) of 7 mm. It also gave a zone of inhibition at 1000 µg/mL [16] of over 12 mm, an MIC [18] of 0.78 µg/mL (≈ 0.844 µM) and a zone of inhibition at 1000 µg/mL ([20]; ATCC 16888, 48 h, read-out: IZ) of 7 mm. It also gave a zone of inhibition at 1000 µg/mL ([21]; ATCC 16888, 72 h, read-out: IZ) of 7 mm, a zone of inhibition at 1000 µg/mL [24] of 7 mm and an MIC [28] of 12.5 µg/mL (≈ 13.5 µM). For the same compound, the zone of inhibition at 1000 µg/mL [26] was 7 mm.
